Experimental data taken from article PMC4423195 (Cell Death and Differentiation, 2015).
Entries after “also recorded” stand apart in the source; their conditions may differ.

Experiments:
[1] = tested on: HT22 cells; assay: JC-1 mitochondrial membrane potential imaging; format: cell-based, mouse; conditions: Aβ42O 1 μM, 2 h; HUTS-4 1 : 250, MAB1965 1 : 250, Nox inhibitor 40 nM; n=6
Outline: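 HT22 cells pre-exposed 45 min (methods; legend says 1 h) to HUTS-4 (1:250), MAB1965 (1:250), Nox inhibitor III (40 nM) or none, then Aβ42 oligomers (1 μM, 2 h). Washed, incubated with JC-1 (0.5 μM final, PBS) 15 min at 37°C. Live-cell imaging at 37°C; membrane potential expressed as green/red ratio.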

[2] = tested on: HT22 cells; assay: Mitosox-Red mitochondrial superoxide imaging; format: cell-based, mouse; conditions: Aβ42O 1 μM, 2 h, n=6
Outline: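 Following 45 min (methods; 1 h per legend) pretreatment ± HUTS-4 (1:250), MAB1965 (1:250) or Nox inhibitor III (40 nM), HT22 cells received Aβ42 oligomers (1 μM, 2 h). Washed, given Mitosox-Red at 5 μM final in PBS for 15 min at 37°C, washed again, fixed and imaged by confocal microscopy with identical settings.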

[3] = tested on: HT22 cells; assay: H2DCF general ROS imaging; format: cell-based, mouse; conditions: Aβ42O 1 μM, 2 h, n=6
Outline: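 HT22 cells pretreated 45 min (methods; legend gives 1 h) with or without HUTS-4 (1:250), MAB1965 (1:250) or Nox inhibitor III (40 nM), then Aβ42 oligomers (1 μM, 2 h). After PBS wash, loaded with H2DCF at 50 nM final in HBSS for 15 min at 37°C. Live-cell fluorescence imaging at 37°C under identical acquisition settings.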

[4] = tested on: transferrin receptor (TfR); assay: Cell surface biotinylation, surface TfR in HT22 cells; format: cell-based, mouse (HT22 mouse cell line); conditions: Aβ42O 1 μM, 2 h or FN coating; surface/total; n⩾3 replicates
[5] = tested on: PrP^c; format: cell-based, mouse (HT22 mouse cell line)
[6] = tested on: DIV21 primary hippocampal neurons; assay: FITC-Aβ42O binding to DIV21 primary hippocampal neurons; format: cell-based; conditions: 100 nM FITC-Aβ42O, 1 h, 37 °C
[7] = tested on: Cofilin (mitochondrial); assay: Translocation of Cofilin to mitochondria in HT22 cells; format: cell-based, mouse (HT22 mouse cell line); conditions: Aβ42O 1 μM; 0, 2, 4 h; n=4 replicates
Outline: (§1)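 HT22 cells exposed to Aβ42 oligomers (1 μM) for 0, 2 or 4 h. Intact mitochondria separated from cytosol with a commercial isolation kit. Protein measured by BCA. Equal amounts run on SDS-PAGE, blotted to nitrocellulose, probed and detected by peroxidase secondary/ECL. Bands quantified densitometrically; n=4 replicates, t-test.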

[8] = tested on: activated β1-integrin; assay: FITC-HUTS-4 staining of activated β1-integrin in primary hippocampal neurons; format: cell-based; conditions: DIV14 fixed and permeabilized neurons; Aβ42O 1 μM, 2 h; n=4 replicates
[9] = tested on: Cofilin (phospho-Cofilin); assay: Immunoblot of phospho-Cofilin in primary cortical neurons; format: cell-based, mouse; conditions: Aβ42O 1 μM, 2 h, n=4 replicates
[10] = tested on: Drebrin; assay: Drebrin staining in DIV21 hippocampal neurons; format: cell-based, mouse; conditions: Aβ42O 1 μM, 2 h, n=4–6 replicates
Outline: (§2)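 Hippocampal neurons from P0 WT or Cofilin+/− pups grown on poly-D-lysine to DIV21, then given Aβ42 oligomers (1 μM, 2 h). Fixed in 4% paraformaldehyde 15 min at RT, serum-blocked, primary antibody (Drebrin or PSD95) overnight at 4°C, secondary 45 min at RT; F-actin stained by rhodamine-phalloidin. Mean intensity measured in spine-containing neurites; n=4–6, ANOVA with Tukey test.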

[11] = tested on: F-actin; assay: F-actin staining in DIV21 hippocampal neurons; format: cell-based, mouse; conditions: Aβ42O 1 μM, 2 h, n=4–6 replicates
Outline: as §2

[12] = tested on: Vinculin; assay: FC-enriched fractionation of primary cortical neurons, Vinculin; format: cell-based, mouse; conditions: Aβ42O 1 μM, 2 h, n=3 replicates
Outline: (§3)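 DIV14 cortical neurons from P0 WT or Cofilin+/− pups given Aβ42 oligomers (1 μM, 2 h). Cytosol extracted with saponin buffer (0.1% saponin, 25 mM HEPES, 75 mM potassium acetate) 10 min on ice; residue taken up in 2× SDS sample buffer with sonication (focal-contact fraction). Talin/Vinculin immunoblotted and normalized to vehicle controls set at 100%; n=3, t-test.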

[13] = tested on: Cofilin (phospho-Cofilin); assay: Cytosolic phospho-Cofilin in HT22 cells; format: cell-based, mouse (HT22 mouse cell line); conditions: Aβ42O 1 μM; 0, 2, 4 h
Outline: as §1

[14] = tested on: focal Vinculin; assay: Focal Vinculin immunostaining in DIV21 primary hippocampal neurons; format: cell-based; conditions: Aβ42O 1 μM, 2 h, n=5 replicates
[15] = tested on: HT22 cells; assay: Annexin V/PI apoptosis assay, HT22 cells; format: cell-based, mouse; conditions: Aβ42O 1 μM, 24 h / 18 h, 1% FBS; n=4 replicates
Outline: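 HT22 cells transfected for 48 h with Lipofectamine 2000 with control or SSH1 siRNA (100 nM final), then exposed to Aβ42 oligomers (1 μM, 18 h) in 1% FBS medium. Cells stained on coverslips with FITC-Annexin V and propidium iodide for 20 min at 25°C in the dark, PBS-washed and imaged by fluorescence confocal microscopy. Annexin V marks early apoptosis, PI late apoptosis.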

[16] = tested on: Talin; assay: FC-enriched fractionation of primary cortical neurons, Talin; format: cell-based, mouse; conditions: Aβ42O 1 μM, 2 h, n=3 replicates
Outline: as §3

[17] = tested on: β1-integrin; format: cell-based, mouse (HT22 mouse cell line); conditions: Aβ42O 1 μM, 2 h; direct immunoblotting (total)
[18] = tested on: Talin; assay: FC-enriched fractionation of HT22 cells, Talin; format: cell-based, mouse (HT22 mouse cell line); conditions: Aβ42O (1 μM in text; 0, 0.25, 2 μM for 0, 2, 4 h in Figure S3 legend)
Outline: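 HT22 cells exposed to Aβ42 oligomers. Cytosolic proteins released with saponin buffer (0.1% saponin, 25 mM HEPES, 75 mM potassium acetate) for 10 min on ice. Remaining membrane/cytoskeletal proteins extracted in 2× SDS sample buffer with sonication to give the focal-contact-enriched fraction. Talin detected by immunoblot with ECL.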

[19] = molecular target: β1-integrin-Fc (extracellular domain fused with human IgG-Fc) (Homo sapiens, UniProt P05556); assay: ELISA binding of biotin-Aβ42 to purified β1-integrin-Fc; conditions: n=4 replicates
β1-integrin-Fc (extracellular domain fused with human IgG-Fc), sequence (P05556 21-728): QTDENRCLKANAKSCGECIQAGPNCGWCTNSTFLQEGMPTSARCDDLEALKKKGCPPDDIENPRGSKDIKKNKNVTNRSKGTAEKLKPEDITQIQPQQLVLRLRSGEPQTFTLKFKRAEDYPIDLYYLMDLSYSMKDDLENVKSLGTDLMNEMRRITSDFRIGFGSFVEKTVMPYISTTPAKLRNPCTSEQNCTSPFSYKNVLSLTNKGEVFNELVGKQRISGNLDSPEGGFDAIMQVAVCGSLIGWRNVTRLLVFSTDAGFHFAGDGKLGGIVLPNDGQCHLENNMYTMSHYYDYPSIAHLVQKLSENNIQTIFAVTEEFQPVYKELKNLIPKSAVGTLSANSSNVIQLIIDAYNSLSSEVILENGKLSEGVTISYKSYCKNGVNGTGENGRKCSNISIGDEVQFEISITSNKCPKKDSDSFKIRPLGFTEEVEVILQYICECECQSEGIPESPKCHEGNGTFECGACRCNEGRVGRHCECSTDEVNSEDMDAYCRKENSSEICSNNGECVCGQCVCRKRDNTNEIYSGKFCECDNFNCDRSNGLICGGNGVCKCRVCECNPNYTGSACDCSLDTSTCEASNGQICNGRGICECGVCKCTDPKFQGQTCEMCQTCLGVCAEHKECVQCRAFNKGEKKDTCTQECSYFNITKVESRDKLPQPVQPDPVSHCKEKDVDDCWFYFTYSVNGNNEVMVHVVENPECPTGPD

[20] = tested on: 14-3-3/SSH1 complex; assay: 14-3-3/SSH1 complex, co-immunoprecipitation in HT22 cells; format: cell-based, mouse (HT22 mouse cell line); conditions: Aβ42O 1 μM, 2 h
[21] = SDS-PAGE/immunoblotting of Aβ42 oligomer preparations; format: physicochemical; conditions: immunoblotting of Aβ42O preparation
[22] = tested on: SSH1/Cofilin complex; assay: SSH1/Cofilin complex, co-immunoprecipitation in HT22 cells; format: cell-based, mouse (HT22 mouse cell line); conditions: Aβ42O 1 μM, 2 h; n=3 replicates
[23] = tested on: PSD95; assay: PSD95 staining in DIV21 hippocampal neurons; format: cell-based, mouse; conditions: Aβ42O 1 μM, 2 h, n=4–6 replicates
Outline: as §2

[24] = tested on: HT22 cells; assay: FITC-Aβ42O binding/uptake in HT22 cells; format: cell-based, mouse; conditions: FITC-Aβ42O 0.1 μM, 2 h; MAB1965 1 : 500, MnCl2 0.5 mM or MgCl2 5 mM; n=4 replicates
[25] = HUTS-4 1 : 250, MAB1965 1 : 250, Nox inhibitor 40 nM
[26] = DIV14 Cofilin^+/− cortical neurons

For `c1ccc(Cn2nnc3c(Sc4nc5ccccc5o4)ncnc32)cc1` [NOX inhibitor], the “extent of restoration of JC-1 membrane potential” value [1] was “not fully restored”, the “prevention of Aβ42O-induced change in Mitosox-Red” value [2, 25] was “significantly prevented such changes” and the “prevention of Aβ42O-induced change in H2DCF” value [3, 25] was “significantly prevented such changes”.

For fibronectin [FN], the “effect on surface TfR” value [4] was “modestly, but significantly, increased surface/total transferrin receptor (TfR)” and the “effect on surface PrP^c” value [5] was “unaffected”.

For “FITC-Aβ42O: FITC-Aβ1-42 (American Peptide), oligomer preparation”, the “FITC-Aβ42O binding to neurons (localisation)” value [6] was “associated with dendrites and dendritic spines”.

With “amyloid-β protein 1–42 oligomers [Aβ42O]” the “effect on surface TfR” value [4] was “no significant effect on surface TfR”, the “mitochondrial superoxide (Mitosox-Red)” value [2] was “increased mitochondrial superoxide (Mitosox-Red)” and the “translocation of Cofilin to mitochondria” value [7] was “rapidly increased the translocation of Cofilin to mitochondria”. For the same compound, the “reduction of FITC-HUTS-4-positive activated β1-integrin” value [8] was over 50%, the Cofilin dephosphorylation/activation ([9]; WT primary cortical neurons) was “significantly induced Cofilin dephosphorylation/activation” and the “Cofilin dephosphorylation in β1-integrin cKO neurons” value ([9]; β1-integrin cKO neurons (Lenti-Cre-mRFP)) was “absent in β1-integrin cKO neurons”. For the same compound, the “effect on Drebrin, WT neurons” value ([10]; spine-containing neurites) was “significantly depleted F-actin, Drebrin, and PSD95”, the “effect on Drebrin, Cofilin^+/− neurons” value ([10]; Cofilin^+/−) was “no significant effects” and the “effect on F-actin, WT neurons” value ([11]; spine-containing neurites) was “significantly depleted F-actin, Drebrin, and PSD95”. For the same compound, the “effect on F-actin, Cofilin^+/− neurons” value ([11]; Cofilin^+/−) was “no significant effects”, the “effect on FC Vinculin, Cofilin^+/− neurons” value [12, 26] was “did not significantly deplete Vinculin and Talin” and the “effect on FC-enriched/focal Vinculin, WT primary neurons” value ([12]; DIV14 cortical neurons) was “saliently reduced FC-enriched but not cytosolic (cyto) Vinculin and Talin; also recorded: depleted focal Vinculin and Talin”. The “phospho-Cofilin in the cytosol” value [13] was “decreasing phospho-Cofilin in the cytosol”, the “ROS levels (H2DCF)” value [3] was “increased ROS levels” and the “focal Vinculin immunoreactivity in spine-containing dendrites” value [14] was “significantly reduced focal Vinculin immunoreactivity”. The “induction of early (Annexin V) and late (PI) apoptosis” value [15] was “significant induction of early (Annexin V) and late (PI) apoptosis”, the “effect on FC Talin, Cofilin^+/− neurons” value [16, 26] was “did not significantly deplete Vinculin and Talin” and the “effect on FC-enriched/focal Talin, WT primary neurons” value ([16]; DIV14 cortical neurons) was “saliently reduced FC-enriched but not cytosolic (cyto) Vinculin and Talin; also recorded: depleted focal Vinculin and Talin”. For the same compound, the “effect on total β1-integrin” value [17] was “without altering total β1-integrin”, the “effect on FC-enriched Talin, HT22 cells” value [18] was “saliently reduced FC-enriched but not cytosolic (cyto) Vinculin and Talin” and the “binding to β1-integrin-Fc with MnCl2” value ([19]; MnCl2 0.5 mM) was “essentially eliminated Aβ42O binding; also recorded: failed to support Aβ42O binding to β1-integrin-Fc”. The “binding to β1-integrin-Fc in the absence of cation” value ([19]; no cation / absence of Mg^2+) was “did not bind to β1-integrin-Fc; also recorded: minimal binding”, the “effect on surface PrP^c” value [5] was “unaffected” and the 14-3-3/SSH1 complexes [20] was “reduced 14-3-3/SSH1 complexes”. For the same compound, the “oligomeric state on SDS-PAGE” value [21] was “contained SDS-resistant dimers, trimers, and tetramers”, the SSH1/Cofilin complexes [22] was “significantly increased SSH1/Cofilin complexes” and the “effect on PSD95, WT neurons” value ([23]; spine-containing neurites) was “significantly depleted F-actin, Drebrin, and PSD95”. The “effect on PSD95, Cofilin^+/− neurons” value ([23]; Cofilin^+/−) was “no significant effects”.

For `[Cl][Mn][Cl]` [MnCl2], the “effect on FITC-Aβ42O binding to HT22 cells” value [24] was “significantly reduced”.

With `Cc1c(C)c2c(c(C)c1O)CCC(C)(C(=O)O)O2` (stereo not shown) [Trolox] the “restoration of 14-3-3/SSH1 complexes reduced by Aβ42O” value ([20]; prior treatment 30 min, MAB1965 1:250 or Trolox 200 µM) was “largely restored”.

For “Aβ42 monomers: freshly solubilized monomer; tested as biotin-Aβ42M”, the “binding to β1-integrin-Fc, monomers and fibrils” value ([19]; 5 mM MgCl2, biotin-Aβ42M or biotin-Aβ42F) was “bound poorly to β1-integrin-Fc”.
